Results as given in ChEMBL document CHEMBL1773042, “Antiproliferative triterpenes from the leaves and twigs of Juglans sinensis on HSC-T6 cells” (2011).

Columns and labels:
[1] = Cell cycle arrest in rat HSC-T6 cells assessed as inhibition of DNA synthesis at S phase at 25 uM after 48 hrs; type: functional, cell-based; design: scale not given: the % may be the effect or the level left
Procedure, shortened: (§1)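 Cells seeded at 5 × 10^5 cells/mL for 24 h, then treated at 25 μM for 24 or 48 h; controls received vehicle. Cells were harvested, washed twice in PBS pH 7.4 and fixed overnight in ice-cold 70% ethanol at 4 °C. Stained with PI/RNase buffer for 30 min at room temperature, then flow cytometry for phase distribution. Mean ± SD, three independent experiments in triplicate wells.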

HSC-T6 [2] = assay: Induction of apoptosis in rat HSC-T6 cells assessed as change in cell morphology after 24 hrs by phase contrast microscopy; type: functional, cell-based
[3] = Cell cycle arrest in rat HSC-T6 cells assessed as inhibition of DNA synthesis at S phase at 25 uM after 24 hrs; type: functional, cell-based; design: scale not given: the % may be the effect or the level left; procedure, shortened: as §1
[4] = Cell cycle arrest in rat HSC-T6 cells assessed as inhibition of DNA synthesis at G0/G1 phase at 25 uM after 24 hrs; type: functional, cell-based; design: scale not given: the % may be the effect or the level left; procedure, shortened: as §1
[5] = Cell cycle arrest in rat HSC-T6 cells assessed as inhibition of DNA synthesis at G2/M phase at 25 uM after 24 hrs; type: functional, cell-based; design: scale not given: the % may be the effect or the level left; procedure, shortened: as §1
HSC-T6 [6] = assay: Induction of apoptosis in rat HSC-T6 cells assessed as change in cell morphology after 48 hrs by phase contrast microscopy; type: functional, cell-based
[7] = Cell cycle arrest in rat HSC-T6 cells assessed as inhibition of DNA synthesis at G2/M phase at 25 uM after 48 hrs; type: functional, cell-based; design: scale not given: the % may be the effect or the level left; procedure, shortened: as §1
HSC-T6 [8] = assay: Induction of apoptosis in rat HSC-T6 cells assessed as change in cell morphology at 10 to 50 uM by phase contrast microscopy; type: functional, cell-based; conditions: TDE = time-dependent effect
[9] = Antiproliferative activity against rat HSC-T6 cells at 100 uM after 48 hrs by MTT assay; type: functional; conditions: HSC-T6, 48 h
Procedure, shortened: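 HSC-T6 (immortalized rat hepatic stellate line) kept in DMEM with 10% heat-inactivated FBS, penicillin/streptomycin, 37 °C, 5% CO2. Seeded at 5 × 10^4 cells/mL, grown 24 h, then exposed 48 h to vehicle or compound (10–100 μM, DMSO final 0.1%). MTT 2 mg/mL for 2 h, absorbance at 540 nm. Proliferation given as 100 × treated/vehicle absorbance. Mean of three independent experiments.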

[10] = Cell cycle arrest in rat HSC-T6 cells assessed as inhibition of DNA synthesis at sub-G1 phase at 25 uM after 24 hrs; type: functional, cell-based; design: scale not given: the % may be the effect or the level left; procedure, shortened: as §1
[11] = Cell cycle arrest in rat HSC-T6 cells assessed as inhibition of DNA synthesis at sub-G1 phase at 25 uM after 48 hrs; type: functional, cell-based; design: scale not given: the % may be the effect or the level left; procedure, shortened: as §1
[12] = Cell cycle arrest in rat HSC-T6 cells assessed as inhibition of DNA synthesis at G0/G1 phase at 25 uM after 48 hrs; type: functional, cell-based; design: scale not given: the % may be the effect or the level left; procedure, shortened: as §1
[13] = Induction of apoptosis in rat HSC-T6 cells assessed as late apoptotic cells at 25 uM after 24 hrs using Annexin V-FITC staining by flow cytometry; type: functional
Procedure, shortened: (§2)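 After 24 h seeding at 5 × 10^5 cells/mL, HSC-T6 cells were treated at 10 or 25 μM for 24 or 48 h, then collected and washed twice with PBS. Annexin-V/PI double staining with flow cytometry separated Annexin-V+/PI− (early apoptotic), Annexin-V+/PI+ (late apoptotic) and Annexin-V−/PI+ (dead) cells, expressed as percentages. Data representative of three independent experiments.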

[14] = Induction of apoptosis in rat HSC-T6 cells assessed as viable cells at 10 uM after 48 hrs using Annexin V-FITC staining by flow cytometry; type: functional; conditions: HSC-T6, 48 h, read-out: Activity; procedure, shortened: as §2
[15] = Induction of apoptosis in rat HSC-T6 cells assessed as dead cells at 25 uM after 24 hrs using Annexin V-FITC staining by flow cytometry; type: functional
Procedure, shortened: (§3)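 HSC-T6 cells seeded at 5 × 10^5 cells/mL in 12-well plates for 24 h, then exposed to compound at 10 or 25 μM for 24 or 48 h. Harvested, washed twice in PBS pH 7.4, stained with Annexin-V/PI and analysed by flow cytometry. Dead cells scored as Annexin-V−/PI+, given as percentage. Representative of three independent experiments.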

[16] = Induction of apoptosis in rat HSC-T6 cells assessed as viable cells at 25 uM after 24 hrs using Annexin V-FITC staining by flow cytometry; type: functional; conditions: HSC-T6, 24 h, read-out: Activity; procedure, shortened: as §2
[17] = Induction of apoptosis in rat HSC-T6 cells assessed as dead cells at 10 uM after 24 hrs using Annexin V-FITC staining by flow cytometry; type: functional; procedure, shortened: as §3
[18] = Induction of apoptosis in rat HSC-T6 cells assessed as early apoptotic cells at 25 uM after 48 hrs using Annexin V-FITC staining by flow cytometry; type: functional; procedure, shortened: as §2
[19] = Induction of apoptosis in rat HSC-T6 cells assessed as early apoptotic cells at 25 uM after 24 hrs using Annexin V-FITC staining by flow cytometry; type: functional; procedure, shortened: as §2
[20] = Induction of apoptosis in rat HSC-T6 cells assessed as early apoptotic cells at 10 uM after 24 hrs using Annexin V-FITC staining by flow cytometry; type: functional; procedure, shortened: as §2
[21] = Induction of apoptosis in rat HSC-T6 cells assessed as late apoptotic cells at 10 uM after 24 hrs using Annexin V-FITC staining by flow cytometry; type: functional; procedure, shortened: as §2
[22] = Induction of apoptosis in rat HSC-T6 cells assessed as late apoptotic cells at 10 uM after 48 hrs using Annexin V-FITC staining by flow cytometry; type: functional; procedure, shortened: as §2
[23] = Induction of apoptosis in rat HSC-T6 cells assessed as viable cells at 25 uM after 48 hrs using Annexin V-FITC staining by flow cytometry; type: functional; conditions: HSC-T6, 48 h, read-out: Activity; procedure, shortened: as §2
[24] = Induction of apoptosis in rat HSC-T6 cells assessed as dead cells at 10 uM after 48 hrs using Annexin V-FITC staining by flow cytometry; type: functional; procedure, shortened: as §3
[25] = Induction of apoptosis in rat HSC-T6 cells assessed as early apoptotic cells at 10 uM after 48 hrs using Annexin V-FITC staining by flow cytometry; type: functional; procedure, shortened: as §2
[26] = Induction of apoptosis in rat HSC-T6 cells assessed as dead cells at 25 uM after 48 hrs using Annexin V-FITC staining by flow cytometry; type: functional; procedure, shortened: as §3
[27] = Induction of apoptosis in rat HSC-T6 cells assessed as late apoptotic cells at 25 uM after 48 hrs using Annexin V-FITC staining by flow cytometry; type: functional; procedure, shortened: as §2
[28] = Induction of apoptosis in rat HSC-T6 cells assessed as viable cells at 10 uM after 24 hrs using Annexin V-FITC staining by flow cytometry; type: functional; conditions: HSC-T6, 24 h, read-out: Activity; procedure, shortened: as §2
[29] = Antiproliferative activity against rat HSC-T6 cells at 50 uM after 48 hrs by MTT assay; type: functional; conditions: HSC-T6, 48 h
[30] = Antiproliferative activity against rat HSC-T6 cells at 10 uM after 48 hrs by MTT assay; type: functional; conditions: HSC-T6, 48 h

Row | Structure (SMILES) | Activity [1] | Activity (HSC-T6 [2]) | Activity [3] | Activity [4] | Activity [5] | Activity (HSC-T6 [6]) | Activity [7] | Activity (HSC-T6 [8]) | inhibition at 100 µM [9] | Activity [10] | Activity [11] | Activity [12] | other results
1 | CC1(C)C=C2[C@H]3CC[C@@H]4[C@@]5(C)C(=O)C[C@H](O)C(C)(C)[C@@H]5CC[C@@]4(C)[C@]3(C)CC[C@@]2(C)CC1 | 10.6% | Dose-dependent effect | 14% | 53.2% | 17.8% | Dose-dependent effect | 18.8% | tde | 14.2% | 1.9% | 5% | 43.6% | –
2 | C[C@H]1[C@H](C)CC[C@]2(C(=O)O)CC[C@]3(C)C(=CC[C@@H]4[C@@]5(C)C[C@@H](O)[C@@H](O)[C@@](C)(CO)[C@@H]5CC[C@]43C)[C@H]12 | – | – | – | – | – | – | – | – | 20.6% | – | – | – | –
3 | C[C@H]1[C@H](C)CC[C@]2(C(=O)O)CC[C@]3(C)C(=CC[C@@H]4[C@@]5(C)CCC(=O)[C@@](C)(CO)[C@@H]5CC[C@]43C)[C@H]12 | – | – | – | – | – | – | – | – | 77.9% | – | – | – | –
4 | C=C(C)[C@@H]1CC[C@]2(C)CC[C@]3(C)[C@H](CC[C@@H]4[C@@]5(C)C[C@@H](O)[C@H](O)C(C)(C)[C@@H]5CC[C@]43C)[C@@H]12 | 11% | Dose-dependent effect | 13.7% | 55.9% | 19.3% | Dose-dependent effect | 18% | tde | 11% | 1.9% | 5.4% | 47.2% | –
5 | C[C@H]1[C@H](C)CC[C@]2(C(=O)O)CC[C@]3(C)C(=CC[C@@H]4[C@@]5(C)CC[C@H](O)[C@@](C)(CO)[C@@H]5CC[C@]43C)[C@H]12 | – | – | – | – | – | – | – | – | 50% | – | – | – | –
6 | C[C@H]1[C@H](C)CC[C@]2(C(=O)O)CC[C@]3(C)C(=CC[C@@H]4[C@@]5(C)C[C@@H](O)[C@H](O)C(C)(C)[C@@H]5CC[C@]43C)[C@H]12 [COROSOLIC ACID] | 4.3% | Dose-dependent effect | 10.6% | 44.6% | 20.6% | Dose-dependent effect | 6% | tde | 15.6% | 12.4% | 57.7% | 14.7% | Activity [13]: 15.24%; viability at 10 µM [14]: 66.6%; Activity [15]: 8.77%; viability at 25 µM [16]: 65.5%; Activity [17]: 3.16%; Activity [18]: 4.41%; Activity [19]: 10.45%; Activity [20]: 6.23%; Activity [21]: 7.12%; Activity [22]: 17.8%; viability at 25 µM [23]: 54.5%; Activity [24]: 5.44%; Activity [25]: 10.14%; Activity [26]: 31.85%; Activity [27]: 9.23%; viability at 10 µM [28]: 83.5%
7 | O=C(O[C@@H]1Cc2c(O)cc(O)cc2O[C@@H]1c1cc(O)c(O)c(O)c1)c1cc(O)c(O)c(O)c1 [EPIGALOCATECHIN GALLATE] | 8.3% | – | 12.1% | 51.9% | 20.1% | – | 19.6% | – | 33.4% | 1.9% | 4.5% | 42.3% | inhibition at 50 µM [29]: 41.7%; inhibition at 10 µM [30]: 83.8%
8 | C[C@H]1[C@H](C)CC[C@]2(C(=O)O)CC[C@]3(C)C(=CC[C@@H]4[C@@]5(C)CC[C@H](O)C(C)(C)[C@@H]5CC[C@]43C)[C@H]12 [URSOLIC ACID] | 9.6% | Dose-dependent effect | 11.9% | 56.4% | 18.9% | Dose-dependent effect | 16.7% | tde | 14.8% | 2.9% | 17% | 39.7% | –
